The text below walks through data of ChEMBL document CHEMBL1135739, “Radiolabeled amino acids for tumor imaging with PET: radiosynthesis and biological evaluation of 2-amino-3-[18F]fluoro-2-methylpropanoic acid and 3-[18F]fluoro-2-methyl-2-(methylamino)propanoic acid” (J Med Chem, 2002).

Data set [1] is filed under the species Rattus norvegicus. As to the kind of experiment: Radioactivity distribution in testis of normal fischer rat after injection of [18F]-fluoro-2-methyl-2-(methylamino)propanoic acid after 60 min. It counts as ADME, organism-based. To be noted: in vivo, 1 h. An outline of the steps:
(§1)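 Male Fischer 344 rats (200–250 g), fed ad libitum, under intramuscular ketamine:xylazine anesthesia, got ~85 μCi radiotracer in 0.3 mL sterile water by tail-vein catheter. Groups of four were killed at 5, 30, 60 or 120 min. Dissected tissues were weighed and gamma-counted with dose standards. Counts were decay-corrected and given as %ID/g, mean ± standard error. Tissues were compared by one-way ANOVA.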

Data set [2] is filed under the species Rattus norvegicus. Nature of the data set: Radioactivity distribution in testis of normal fischer rat after injection of [18F]-fluoro-2-methyl-2-(methylamino)propanoic acid after 5 min. It counts as ADME, organism-based. The conditions noted are these: in vivo. An outline of the steps:
as §1

Data set [3] is filed under the species Rattus norvegicus. Nature of the data set: Radioactivity distribution in bone of normal fischer rat after injection of [18F]-fluoro-2-methyl-2-(methylamino)propanoic acid after 120 min. Format: ADME, organism-based, Bone element. To be noted: in vivo, 2 h. The gist of the method:
(§2)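 Normal male Fischer 344 rats (200–250 g), anesthetized with i.m. ketamine:xylazine (1:1), got ~85 μCi of tracer in 0.3 mL sterile water i.v. via tail-vein catheter. Groups of four were killed at 5, 30, 60 or 120 min. Tissues were weighed and gamma-counted against dose standards, and counts were decay-corrected to %ID/g. Results are mean ± standard error (n = 4), compared by one-way ANOVA.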

The species named for data set [4] is Rattus norvegicus. Nature of the data set: Radioactivity distribution in liver of normal fischer rat after injection of [18F]-fluoro-2-methyl-2-(methylamino)propanoic acid after 60 min. Format: ADME, organism-based. To be noted: in vivo, 1 h. The gist of the method: (§3)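 Male Fischer 344 rats (200–250 g), fed ad libitum, anesthetized with intramuscular ketamine:xylazine (1:1, 0.1 mL/100 g). About 85 μCi tracer in 0.3 mL sterile water was given by tail-vein catheter. Groups of four were killed at 5, 30, 60 or 120 min. Tissues were weighed and gamma-counted against dose standards, decay-corrected, and expressed as %ID/g (mean ± standard error).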

Data set [5] is filed under the species Rattus norvegicus. Nature of the data set: Radioactivity distribution in heart of normal fischer rat after injection of [18F]-fluoro-2-methyl-2-(methylamino)propanoic acid after 120 min. It counts as ADME, organism-based. The conditions noted are these: in vivo, 2 h. The gist of the method: as §2
The species named for data set [6] is Rattus norvegicus. As to the kind of experiment: Radioactivity distribution in blood of normal fischer rat after injection of [18F]-fluoro-2-methyl-2-(methylamino)propanoic acid after 5 min. It counts as ADME, organism-based. To be noted: in vivo. An outline of the steps:
as §2

Data set [7] is filed under the species Rattus norvegicus. Nature of the data set: Radioactivity distribution in pancreas of normal fischer rat after injection of [18F]-fluoro-2-methyl-2-(methylamino)propanoic acid after 5 min. It counts as ADME, organism-based. The conditions noted are these: in vivo. An outline of the steps: as §3
For data set [8], the species on record is Rattus norvegicus. As to the kind of experiment: Radioactivity distribution in liver of normal fischer rat after injection of [18F]-fluoro-2-methyl-2-(methylamino)propanoic acid after 30 min. It counts as ADME, organism-based. The conditions noted are these: in vivo, 0.5 h. An outline of the steps:
as §3

The species named for data set [9] is Rattus norvegicus. As to the kind of experiment: Radioactivity distribution in muscle of normal fischer rat after injection of [18F]-fluoro-2-methyl-2-(methylamino)propanoic acid after 5 min. To be noted: in vivo. Format: ADME, organism-based, Muscle tissue. An outline of the steps:
as §3

The species entered for data set [10] is Rattus norvegicus. Nature of the data set: Radioactivity distribution in blood of normal fischer rat after injection of [18F]-fluoro-2-methyl-2-(methylamino)propanoic acid after 60 min. Format: ADME, organism-based. The conditions noted are these: in vivo, 1 h. The gist of the method: as §2
The species named for data set [11] is Rattus norvegicus. Nature of the data set: Radioactivity distribution in lung of normal fischer rat after injection of [18F]-fluoro-2-methyl-2-(methylamino)propanoic acid after 30 min. It counts as ADME, organism-based. The conditions noted are these: in vivo, 0.5 h. An outline of the steps: as §3
The species entered for data set [12] is Rattus norvegicus. Nature of the data set: Radioactivity distribution in bone of normal fischer rat after injection of [18F]-fluoro-2-methyl-2-(methylamino)propanoic acid after 5 min. Format: ADME, organism-based, Bone element. To be noted: in vivo. The gist of the method: as §2
The species entered for data set [13] is Rattus norvegicus. Nature of the data set: Radioactivity distribution in lung of normal fischer rat after injection of [18F]-fluoro-2-methyl-2-(methylamino)propanoic acid after 60 min. Format: ADME, organism-based. The conditions noted are these: in vivo, 1 h. An outline of the steps:
as §3

Data set [14] is filed under the species Rattus norvegicus. Nature of the data set: Radioactivity distribution in pancreas of normal fischer rat after injection of [18F]-fluoro-2-methyl-2-(methylamino)propanoic acid after 30 min. It counts as ADME, organism-based. To be noted: in vivo, 0.5 h. The gist of the method: as §3
Data set [15] is filed under the species Rattus norvegicus. Nature of the data set: Radioactivity distribution in pancreas of normal fischer rat after injection of [18F]-fluoro-2-methyl-2-(methylamino)propanoic acid after 60 min. It counts as ADME, organism-based. The conditions noted are these: in vivo, 1 h. An outline of the steps: as §3
The species named for data set [16] is Rattus norvegicus. As to the kind of experiment: Radioactivity distribution in blood of normal fischer rat after injection of [18F]-fluoro-2-methyl-2-(methylamino)propanoic acid after 120 min. Format: ADME, organism-based. To be noted: in vivo, 2 h. The gist of the method:
as §2

The species named for data set [17] is Rattus norvegicus. As to the kind of experiment: Radioactivity distribution in heart of normal fischer rat after injection of [18F]-fluoro-2-methyl-2-(methylamino)propanoic acid after 30 min. It counts as ADME, organism-based. To be noted: in vivo, 0.5 h. An outline of the steps:
as §2

Data set [18] is filed under the species Rattus norvegicus. As to the kind of experiment: Radioactivity distribution in testis of normal fischer rat after injection of [18F]-fluoro-2-methyl-2-(methylamino)propanoic acid after 120 min. Format: ADME, organism-based. The conditions noted are these: in vivo, 2 h. An outline of the steps:
as §1

Data set [19] is filed under the species Rattus norvegicus. As to the kind of experiment: Radioactivity distribution in brain of normal fischer rat after injection of [18F]-fluoro-2-methyl-2-(methylamino)propanoic acid after 60 min. To be noted: in vivo, 1 h. Format: ADME, organism-based. An outline of the steps:
as §2

The species entered for data set [20] is Rattus norvegicus. As to the kind of experiment: Radioactivity distribution in testis of normal fischer rat after injection of [18F]-fluoro-2-methyl-2-(methylamino)propanoic acid after 30 min. Format: ADME, organism-based. To be noted: in vivo, 0.5 h. The gist of the method: as §1
The species entered for data set [21] is Rattus norvegicus. As to the kind of experiment: Radioactivity distribution in tumor of tumor-bearing fischer rat after injection of [18F]-fluoro-2-methyl-2-(methylamino)propanoic acid after 5 min. To be noted: in vivo.
The species entered for data set [22] is Rattus norvegicus. As to the kind of experiment: Radioactivity distribution in kidney of normal fischer rat after injection of [18F]-fluoro-2-methyl-2-(methylamino)propanoic acid after 60 min. It counts as ADME, organism-based. The conditions noted are these: in vivo, 1 h. An outline of the steps:
as §2

Data set [23] is filed under the species Rattus norvegicus. As to the kind of experiment: Radioactivity distribution in tumor of tumor-bearing fischer rat after injection of [18F]-fluoro-2-methyl-2-(methylamino)propanoic acid after 120 min. To be noted: in vivo, 2 h.
For data set [24], the species on record is Rattus norvegicus. Nature of the data set: Radioactivity distribution in lung of normal fischer rat after injection of [18F]-fluoro-2-methyl-2-(methylamino)propanoic acid after 120 min. It counts as ADME, organism-based. To be noted: in vivo, 2 h. An outline of the steps: as §3

The structures appear in SMILES notation. Several values for one entry are separate records, joined by “and”; a condition that tells them apart may be missing. Equal values may be shown once.

`CNC(C)(C[18F])C(=O)O.Cl` (centres undefined): the ID/g in the data set filed under Rattus norvegicus [1] is 0.08%; in the data set listed under Rattus norvegicus [2], 0.17% and 0.19%; in the data set listed under Rattus norvegicus [3] it was 0.2% and 0.19%; in the data set filed under Rattus norvegicus [4], 0.78% and 0.85%; in the data set listed under Rattus norvegicus [5], 0.17% and 0.19%; in the data set listed under Rattus norvegicus [6] it was 0.61% and 0.69%. Besides, the ID/g in the data set listed under Rattus norvegicus [7] is 2.73% and 2.95%; in the data set filed under Rattus norvegicus [8], 0.72%; in the data set listed under Rattus norvegicus [9], 0.16% and 0.22%; in the data set filed under Rattus norvegicus [10], 0.18% and 0.17%; in the data set filed under Rattus norvegicus [11], 0.5%; in the data set filed under Rattus norvegicus [12], 0.34% and 0.33%. Moreover, the ID/g in the data set listed under Rattus norvegicus [13] was 0.38% and 0.26%; in the data set filed under Rattus norvegicus [14], 3%; in the data set listed under Rattus norvegicus [15], 3.24% and 2.42%; in the data set listed under Rattus norvegicus [16], 0.1%; in the data set filed under Rattus norvegicus [17], 0.23%; in the data set listed under Rattus norvegicus [18], 0.06% and 0.08%. Besides, the ID/g in the data set listed under Rattus norvegicus [19] was 0.03% and < 0.022%; in the data set filed under Rattus norvegicus [20] it was 0.11%; in the data set listed under Rattus norvegicus [21] it was 1.29%; in the data set filed under Rattus norvegicus [22] it was 2.73% and 2.79%; in the data set filed under Rattus norvegicus [23], 1.94%; in the data set filed under Rattus norvegicus [24], 0.3% and 0.19%.
